Assay results from ChEMBL document CHEMBL3588757, “Structure-based design, synthesis and biological testing of piperazine-linked bis-epipodophyllotoxin etoposide analogs” (Bioorg Med Chem, 2015).

Tests used:
Type in all cases: functional
[1] = test system: MOLT-4; assay: Cytotoxicity against human MOLT4 cells assessed as cell growth at 50 uM by SRB assay; settings: read-out: Activity
[2] = test system: SF-539; assay: Cytotoxicity against human SF539 cells assessed as cell growth at 0.5 uM by SRB assay; settings: read-out: Activity
[3] = test system: NCI-H322M; assay: Cytotoxicity against human NCI-H322M cells assessed as cell growth at 0.005 uM by SRB assay; settings: read-out: Activity
[4] = test system: SW-620; assay: Cytotoxicity against human SW620 cells assessed as cell growth at 0.5 uM by SRB assay; settings: read-out: Activity
[5] = test system: T47D; assay: Cytotoxicity against human T47D cells assessed as cell growth at 0.05 uM by SRB assay; settings: read-out: Activity
[6] = test system: OVCAR-5; assay: Cytotoxicity against human OVCAR5 cells assessed as cell growth at 0.05 uM by SRB assay; settings: read-out: Activity
[7] = test system: OVCAR-4; assay: Cytotoxicity against human OVCAR4 cells assessed as cell growth at 0.005 uM by SRB assay; settings: read-out: Activity
[8] = test system: SF-295; assay: Cytotoxicity against human SF295 cells assessed as cell growth at 5 uM by SRB assay; settings: read-out: Activity
[9] = test system: COLO 205; assay: Cytotoxicity against human COLO205 cells assessed as cell growth at 0.05 uM by SRB assay; settings: read-out: Activity
[10] = test system: SF-268; assay: Cytotoxicity against human SF268 cells by SRB assay
Summary of the method: (§1)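 NCI-60 panel screen; 5-dose testing giving GI50 per cell line, plus a single 10 µM one-dose test. Method details not given beyond the NCI screen.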

[11] = test system: MDA-MB-468; assay: Cytotoxicity against human MDA-MB-468 cells by SRB assay; summary of the method: as §1
[12] = test system: A498; assay: Cytotoxicity against human A498 cells assessed as cell growth at 0.005 uM by SRB assay; settings: read-out: Activity
[13] = test system: NCI-H460; assay: Cytotoxicity against human NCI-H460 cells assessed as cell growth at 50 uM by SRB assay; settings: read-out: Activity
[14] = test system: SK-MEL-28; assay: Cytotoxicity against human SK-MEL-28 cells assessed as cell growth at 50 uM by SRB assay; settings: read-out: Activity
[15] = test system: MDA-MB-231; assay: Cytotoxicity against human MDA-MB-231/ATCC cells assessed as cell growth at 50 uM by SRB assay; settings: read-out: Activity
[16] = test system: SK-OV-3; assay: Cytotoxicity against human SKOV3 cells by SRB assay; summary of the method: as §1
[17] = test system: HCT-15; assay: Cytotoxicity against human HCT15 cells assessed as cell growth at 0.05 uM by SRB assay; settings: read-out: Activity
Summary of the method: (§2)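 Measured in the NCI-60 human tumour cell line panel using five-dose testing. Growth was recorded at each dose for each cell line, and a GI50 was derived for each line.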

[18] = test system: LOX IMVI; assay: Cytotoxicity against human LOXIMVI cells assessed as cell growth at 50 uM by SRB assay; settings: read-out: Activity
[19] = test system: NCI-H460; assay: Cytotoxicity against human NCI-H460 cells assessed as cell growth at 0.5 uM by SRB assay; settings: read-out: Activity
[20] = test system: OVCAR-8; assay: Cytotoxicity against human OVCAR8 cells assessed as cell growth at 50 uM by SRB assay; settings: read-out: Activity
[21] = test system: SNB-75; assay: Cytotoxicity against human SNB75 cells by SRB assay; summary of the method: as §1
[22] = test system: NCI-H522; assay: Cytotoxicity against human NCI-H522 cells by SRB assay; summary of the method: as §1
[23] = test system: A498; assay: Cytotoxicity against human A498 cells by SRB assay
[24] = test system: SN12C; assay: Cytotoxicity against human SN12C cells assessed as cell growth at 0.05 uM by SRB assay; settings: read-out: Activity
[25] = test system: MCF7; assay: Cytotoxicity against human MCF7 cells by SRB assay; summary of the method: as §1
[26] = test system: HCT-15; assay: Cytotoxicity against human HCT15 cells assessed as cell growth at 50 uM by SRB assay; settings: read-out: Activity; summary of the method: as §2
[27] = test system: LOX IMVI; assay: Cytotoxicity against human LOXIMVI cells by SRB assay; summary of the method: as §1
[28] = test system: NCI-H23; assay: Cytotoxicity against human NCI-H23 cells assessed as cell growth at 50 uM by SRB assay; settings: read-out: Activity
[29] = Cytotoxicity against human Hs578T cells assessed as cell growth at 0.05 uM by SRB assay; settings: Hs-578T, read-out: Activity; summary of the method: as §2
[30] = test system: UO-31; assay: Cytotoxicity against human UO31 cells assessed as cell growth at 0.5 uM by SRB assay; settings: read-out: Activity
[31] = test system: KM12; assay: Cytotoxicity against human KM12 cells assessed as cell growth at 50 uM by SRB assay; settings: read-out: Activity
[32] = test system: HCC 2998; assay: Cytotoxicity against human HCC2998 cells assessed as cell growth at 50 uM by SRB assay; settings: read-out: Activity; summary of the method: as §2
[33] = test system: OVCAR-4; assay: Cytotoxicity against human OVCAR4 cells assessed as cell growth at 0.05 uM by SRB assay; settings: read-out: Activity
[34] = test system: SNB-19; assay: Cytotoxicity against human SNB19 cells assessed as cell growth at 5 uM by SRB assay; settings: read-out: Activity
[35] = test system: OVCAR-3; assay: Cytotoxicity against human OVCAR3 cells assessed as cell growth at 0.05 uM by SRB assay; settings: read-out: Activity
[36] = test system: OVCAR-4; assay: Cytotoxicity against human OVCAR4 cells assessed as cell growth at 5 uM by SRB assay; settings: read-out: Activity
[37] = Cytotoxicity against human Hs578T cells assessed as cell growth at 0.5 uM by SRB assay; settings: Hs-578T, read-out: Activity; summary of the method: as §2
[38] = test system: NCI-H522; assay: Cytotoxicity against human NCI-H522 cells assessed as cell growth at 5 uM by SRB assay; settings: read-out: Activity
[39] = test system: SK-MEL-28; assay: Cytotoxicity against human SK-MEL-28 cells by SRB assay; summary of the method: as §1
[40] = read-out: LC50 (the source's name)
[41] = read-out: pLC50 (the source's name) (converted)

Compound: COc1cc([C@@H]2c3cc4c(cc3[C@@H](NC(=O)CN3CCN(CCCCCCN5CCN(CC(=O)N[C@@H]6c7cc8c(cc7[C@@H](c7cc(OC)c(O)c(OC)c7)[C@H]7C(=O)OC[C@@H]76)OCO8)CC5)CC3)[C@H]3COC(=O)[C@H]23)OCO4)cc(OC)c1O
- growth at 50 µM [1]: 5%
- growth at 0.5 µM [2]: 71%
- growth at 0.005 µM [3]: 98%
- growth at 0.5 µM [4]: 63%
- growth at 0.05 µM [5]: 90%
- growth at 0.05 µM [6]: 89%
- growth at 0.005 µM [7]: 85%
- growth at 5 µM [8]: 50%
- growth at 0.05 µM [9]: 99%
- GI50 ([10]; read-out: GI50): 1.38 µM
- CC50 [10, 40]: > 50 µM
- TGI ([10]; read-out: TGI): > 50 µM
- GI50 ([10]; read-out: pGI50 (converted)): 1.38 µM
- CC50 [10, 41]: > 50.1 µM
- TGI ([10]; read-out: pTGI (converted)): > 50.1 µM
- GI50 ([11]; read-out: GI50): 1.72 µM
- CC50 [11, 40]: 50 µM
- TGI ([11]; read-out: TGI): 12.3 µM
- GI50 ([11]; read-out: pGI50 (converted)): 1.74 µM
- CC50 [11, 41]: > 50.1 µM
- TGI ([11]; read-out: pTGI (converted)): 12.3 µM
- growth at 0.005 µM [12]: 82%
- growth at 50 µM [13]: -28%
- growth at 50 µM [14]: 3%
- growth at 50 µM [15]: 13%
- GI50 ([16]; read-out: GI50): 3.87 µM
- CC50 [16, 40]: > 50 µM
- TGI ([16]; read-out: TGI): > 50 µM
- GI50 ([16]; read-out: pGI50 (converted)): 3.89 µM
- CC50 [16, 41]: > 50.1 µM
- TGI ([16]; read-out: pTGI (converted)): > 50.1 µM
- growth at 0.05 µM [17]: 93%
- growth at 50 µM [18]: -8%
- growth at 0.5 µM [19]: 35%
- growth at 50 µM [20]: 43%
- GI50 ([21]; read-out: GI50): 0.957 µM
- CC50 [21, 40]: > 50 µM
- TGI ([21]; read-out: TGI): 12.8 µM
- GI50 ([21]; read-out: pGI50 (converted)): 0.955 µM
- CC50 [21, 41]: > 50.1 µM
- TGI ([21]; read-out: pTGI (converted)): 12.9 µM
- GI50 ([22]; read-out: GI50): 5.13 µM
- CC50 [22, 40]: > 50 µM
- TGI ([22]; read-out: TGI): 28.8 µM
- GI50 ([22]; read-out: pGI50 (converted)): 5.13 µM
- CC50 [22, 41]: > 50.1 µM
- TGI ([22]; read-out: pTGI (converted)): 28.8 µM
- GI50 ([23]; read-out: GI50): 5.74 µM
- CC50 [23, 40]: > 50 µM
- TGI ([23]; read-out: TGI): 35.2 µM
- GI50 ([23]; read-out: pGI50 (converted)): 5.75 µM
- CC50 [23, 41]: > 50.1 µM
- TGI ([23]; read-out: pTGI (converted)): 35.5 µM
- growth at 0.05 µM [24]: 97%
- GI50 ([25]; read-out: GI50): 0.195 µM
- CC50 [25, 40]: > 50 µM
- TGI ([25]; read-out: TGI): > 50 µM
- GI50 ([25]; read-out: pGI50 (converted)): 0.195 µM
- CC50 [25, 41]: > 50.1 µM
- TGI ([25]; read-out: pTGI (converted)): > 50.1 µM
- growth at 50 µM [26]: 60%
- GI50 ([27]; read-out: GI50): 0.966 µM
- CC50 [27, 40]: > 50 µM
- TGI ([27]; read-out: TGI): 28 µM
- GI50 ([27]; read-out: pGI50 (converted)): 0.977 µM
- CC50 [27, 41]: > 50.1 µM
- TGI ([27]; read-out: pTGI (converted)): 28.2 µM
- growth at 50 µM [28]: -6%
- growth at 0.05 µM [29]: 90%
- growth at 0.5 µM [30]: 92%
- growth at 50 µM [31]: 10%
- growth at 50 µM [32]: -10%
- growth at 0.05 µM [33]: 89%
- growth at 5 µM [34]: 15%
- growth at 0.05 µM [35]: 108%
- growth at 5 µM [36]: 64%
- growth at 0.5 µM [37]: 77%
- growth at 5 µM [38]: 51%
- GI50 ([39]; read-out: GI50): 6.52 µM
- CC50 [39, 40]: > 50 µM
- TGI ([39]; read-out: TGI): > 50 µM
- GI50 ([39]; read-out: pGI50 (converted)): 6.46 µM
- CC50 [39, 41]: > 50.1 µM
- TGI ([39]; read-out: pTGI (converted)): > 50.1 µM
